# Measured values taken from PubChem BioAssay.
# Calls of active or inactive are those of the source.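 Rule for the calls, unless noted: active = viability at or under a set limit in both replicates, limit being median viability minus 3 SD (cut at about 48% in these data, passing the limit was not always enough); inconclusive = at or under the limit in just one replicate; inactive = at or above the limit in both replicates.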 Peptide text beside a SMILES is read from it. * marks the point of attachment. Boc = CC(C)(C)OC(=O)*
# What was measured:
# [1] = SK-BR-3 cell growth inhibitors, pilot screen, 24 h, human (AID 572;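 active = viability at or below 10% of carrier control in both of two separate runs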;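 note: compound exposure lasted between 18 and 24 h rather than exactly 24 h; 100% = carrier-treated control wells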); details: SK-BR-3 viability, CellTiter-Glo luminescence, at 10 µM, stronger effect = lower value
# [2] = HUVEC growth inhibition – cell-based, human, primary screen (AID 575;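 active = viability at or below 30% in both replicate assays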;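 note: 100% = median of untreated cell wells with 0.1% DMSO on each plate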); details: HUVEC proliferation, CellTiter-Glo luminescence, 72 h; at 10 µM; stronger effect = lower value
# Procedure, shortened: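 system = HUVEC primary cells | amount = 1250 cells/well | buffer or medium = supplemented EBM, 2% fetal bovine serum | dosing = single-point 10 µM, DMSO 0.1% final | times = 72 h compound incubation | detection = CTG luminescence | read-out = % viability relative to median vehicle-well signal on each plate | control set = vehicle and MePR control wells | format = collagen-coated 384-well format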
# [3] = growth inhibitors of H69AR lung tumor, primary screen, human, duplicate replicates (AID 580); details: H69AR lung tumor cells viability, ATP luminescence, 72 h; at 10 µM; stronger effect = lower value;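 note: 100% = mean luminescence of untreated wells and 0% = no signal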
# [4] = reversal of MRP1-mediated doxorubicin resistance, pilot screen, H69AR cells, doxorubicin co-treatment (AID 601;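 active = viability loss from added drug above about 55%, and viability with drug at most 40%, in both replicates, limit read from the data, passing the limit was not always enough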); details: CellTiter-Glo, 72 h, at 10 µM; for differential viability (reversal): stronger effect = higher value
# [5] = 384-well plate pilot, post-Golgi transport modulator project, inhibition of yeast transport mutant growth (AID 636; in the data active = inhibition above about 31%); details: absorbance 615 nm, about 18 h, stronger effect = higher value
# [6] = growth suppression of yeast trafficking mutant, preliminary HTS, modulators of trafficking downstream of Golgi apparatus project, 1536-format plate, OD 615 nm (AID 637; in the data active = inhibition above about 30%); details: yeast transport mutant growth, absorbance 615 nm, 18 h; stronger effect = higher value
# [7] = H69AR cells + 2 uM doxorubicin, measured here: viability with 2 uM doxorubicin, stronger effect = lower value
# [8] = H69AR cells, compound alone cytotoxicity
SMILES,viability [1],viability [2],viability [3],differential viability (reversal) ([4]; H69AR cells + 2 uM doxorubicin),"viability [4, 7] [%]","viability [4, 8] [%]",inhibition [5],inhibition [6]
Cc1cc(C)n(Cc2cc(C)c(Cn3nc(C)cc3C)cc2C)n1,99% (inactive),101% (inactive),106% (inactive),12.2% (inactive),93.9,106,-4.73% (inactive),1.64% (inactive)
Clc1ccc(Cl)c(-c2nn3c(Cn4cnc5ccccc54)nnc3s2)c1,78% (inactive),98.5% (inactive),102% (inactive),6.11% (inactive),96,102,-6.3% (inactive),-0.18% (inactive)
C=CCN1C(=O)CS/C1=C(\C#N)S(=O)(=O)c1ccc(C)cc1,114% (inactive),96.2% (inactive),85.5% (inactive),-2.67% (inactive),88.2,85.5,-5.62% (inactive),-1.45% (inactive)
CCOC(=O)C1CCN(c2cc(C)nc3cc(-c4cccc(F)c4)nn23)CC1,86% (inactive),105% (inactive),90.4% (inactive),7.95% (inactive),82.4,90.4,-3.78% (inactive),-6.91% (inactive)
CCOc1ccc2nc(SCC(=O)Nc3ncccn3)[nH]c2c1,92% (inactive),97.4% (inactive),105% (inactive),18.1% (inactive),86.6,105,-1.62% (inactive),3.45% (inactive)
C=CCn1c(SCC(=O)C(C)(C)C)nnc1-c1ccccn1,88% (inactive),94.4% (inactive),92.2% (inactive),-0.455% (inactive),92.6,92.2,-7.57% (inactive),-3.64% (inactive)
COc1ccc(-n2c(SCC(=O)N3CCCCC3C)nnc2-c2cccnc2)cc1 (stereo not drawn),87% (inactive),98.7% (inactive),102% (inactive),10.5% (inactive),91.1,102,-5.54% (inactive),2% (inactive)
O=C(CN1C(=O)c2ccccc2C1=O)Nc1ccc(S(=O)(=O)NCC2CCCO2)cc1 (stereo not drawn),89% (inactive),107% (inactive),96.4% (inactive),-14.1% (inactive),110,96.4,-7.4% (inactive),-4.91% (inactive)
CCOC(=O)C1CCN(CC(=O)c2c(C)[nH]c3ccccc23)CC1,100% (inactive),112% (inactive),92.6% (inactive),0.74% (inactive),91.9,92.6,-0.67% (inactive),-2.73% (inactive)
CCC1CCCCN1C(=O)C1CC(c2cc(Cl)c(OC)cc2OC)=NO1 (stereo not drawn),86% (inactive),89.7% (inactive),96.6% (inactive),-4.29% (inactive),101,96.6,-2.86% (inactive),-3.77% (inactive)
O=S(=O)(c1cccc(S(=O)(=O)N2CCC(N3CCCCC3)CC2)c1)N1CCOCC1,103% (inactive),98.9% (inactive),93.6% (inactive),9.45% (inactive),84.2,93.6,-0.78% (inactive),-2.95% (inactive)
CCC1CCCCN1CCCNC(=O)c1ccc(CS(=O)(=O)Cc2ccccc2F)o1 (stereo not drawn),106% (inactive),114% (inactive),92.9% (inactive),-12.3% (inactive),105,92.9,-7.4% (inactive),2.73% (inactive)
Cc1cn2c(-c3ccncc3)nnc2s1,144% (inactive),87.4% (inactive),99.8% (inactive),7.13% (inactive),92.7,99.8,-1.23% (inactive),3.55% (inactive)
CC(=O)OCC(=O)[C@H]1CC[C@H]2[C@@H]3CCC4=CC(=O)CC[C@]4(C)[C@H]3CC[C@]12C,86% (inactive),39.2% (inactive),102% (inactive),-0.2% (inactive),102,102,-0.91% (inactive),-3.5% (inactive)
CCc1n[nH]c2c1C(=O)CC(C)(C)C2,73% (inactive),106% (inactive),89.1% (inactive),-1.54% (inactive),90.6,89.1,2% (inactive),6% (inactive)
CCOc1ccc(NC(=O)C2CC(=O)N(CC)C(=Nc3ccc4c(c3)OCO4)S2)cc1 (stereo not drawn),87% (inactive),109% (inactive),84% (inactive),-0.76% (inactive),84.7,84,-2.84% (inactive),-5.64% (inactive)
COc1ccc(NC(=O)c2oc3ccccc3c2NC(=O)c2ccco2)cc1,90% (inactive),88.8% (inactive),78.4% (inactive),-0.385% (inactive),78.8,78.4,-4.59% (inactive),-4.92% (inactive)
Cc1cc(C)n(-c2nc3sc4c(c3c3nnc(SCC(N)=O)n23)CC(C)(C)OC4)n1,84% (inactive),97.4% (inactive),90.7% (inactive),3.85% (inactive),86.8,90.7,0.68% (inactive),-3.87% (inactive)

SMILES,viability [1],viability [2],viability [3],differential viability (reversal) ([4]; H69AR cells + 2 uM doxorubicin),"viability [4, 7] [%]","viability [4, 8] [%]",inhibition [5],inhibition [6]
N#CCc1nc2c3c4c(sc3ncn2n1)CCCC4,112% (inactive),23.6% (active),86.4% (inactive),8.27% (inactive),78.1,86.4,-5.54% (inactive),0.36% (inactive)
CNC(=O)NCCN1CCCC1=O,110% (inactive),112% (inactive),102% (inactive),14.5% (inactive),87.5,102,-5% (inactive),-3.09% (inactive)
CCC(C)C(NC(=O)OC(C)(C)C)C(=O)NC(CC(C)C)C(N)=O (stereo not drawn) (Boc-Ile-Leu-NH2; configuration not given here),109% (inactive),114% (inactive),98.9% (inactive),9.78% (inactive),89.1,98.9,-2.73% (inactive),-1.8% (inactive)
CCOC(=O)Nc1cc(OC)c(OC)cc1Cc1nccc2cc(OC)c(OC)cc12,113% (inactive),95.7% (inactive),87.1% (inactive),5.61% (inactive),81.5,87.1,-2.05% (inactive),28.7% (inactive)
O=C(NC1CCCCCC1)c1cc(S(=O)(=O)N2CCC3(CC2)OCCO3)ccc1F,106% (inactive),98.2% (inactive),88.3% (inactive),-4.04% (inactive),92.4,88.3,0.27% (inactive),3.27% (inactive)
CCc1ccccc1OCCCCN1CCCC1,124% (inactive),82% (inactive),89.1% (inactive),10.8% (inactive),78.2,89.1,-5.06% (inactive),-1.97% (inactive)
Cc1[nH]c2ccc(F)cc2c(=O)c1SC(F)(F)C(F)C(F)(F)F (stereo not drawn),72% (inactive),92.5% (inactive),83.3% (inactive),-14.3% (inactive),97.6,83.3,-5.95% (inactive),-5.27% (inactive)
Cc1c(NC(=O)Cn2nc(C(=O)O)c3ccccc3c2=O)c(=O)n(-c2ccccc2)n1C,116% (inactive),102% (inactive),101% (inactive),0.425% (inactive),100,101,2.88% (inactive),-6.45% (inactive)
Cc1nc2sccn2c(=O)c1CCN1CCC(=C(c2ccccc2)c2ccc(F)cc2)CC1,160% (inactive),3.02% (active),81.9% (inactive),-12.5% (inactive),94.5,81.9,-0.13% (inactive),24.5% (inactive)
O=C(CN1C(=O)NC2(CCCCC2)C1=O)Nc1ccc(S(=O)(=O)N2CCOCC2)cc1,124% (inactive),98.3% (inactive),96.3% (inactive),13.6% (inactive),82.7,96.3,-3.38% (inactive),3.77% (inactive)
OC[C@H]1O[C@@H](n2cnc3c(NC4CCCC4)ncnc32)[C@H](O)[C@@H]1O,113% (inactive),57.6% (inactive),74.9% (inactive),-18.2% (inactive),93,74.9,0.52% (inactive),-5% (inactive)
CN(CC(=O)N1CCCc2c1c(=O)oc1ccc(O)cc21)Cc1ccccc1,95% (inactive),87.6% (inactive),90% (inactive),-3.29% (inactive),93.3,90,-7.3% (inactive),0.36% (inactive)
COc1ccc(OC)c(Nc2nc(-c3cccs3)cs2)c1,82% (inactive),60.7% (inactive),76.5% (inactive),-7.61% (inactive),84.1,76.5,-6.71% (inactive),0.36% (inactive)
O=C(Cn1cnc2c(cnn2-c2ccccc2)c1=O)NCCc1ccccc1,102% (inactive),91.6% (inactive),91.8% (inactive),0.99% (inactive),90.8,91.8,-4.68% (inactive),-5.74% (inactive)
Cc1cc(NC(=O)c2cnn3c(C(F)F)cc(C4CC4)nc23)no1,131% (inactive),79.6% (inactive),82.4% (inactive),-12.8% (inactive),95.1,82.4,-1.43% (inactive),3.11% (inactive)
Cn1c(-c2ccccc2)cnc1SCc1nc2ccccc2c(=O)[nH]1,107% (inactive),105% (inactive),101% (inactive),18.1% (inactive),82.5,101,-2.53% (inactive),4.18% (inactive)
c1coc(-c2nnc(-c3cccs3)o2)c1,106% (inactive),110% (inactive),102% (inactive),14% (inactive),87.9,102,-5.33% (inactive),0% (inactive)
COC(=O)c1cccc(Nc2cc(C)nc(-c3ccccc3O)n2)c1,69% (inactive),62.3% (inactive),64.4% (inactive),-6.26% (inactive),70.7,64.4,0% (inactive),2.18% (inactive)
